For one compound, Activity, viability and inhibition results are on record in ChEMBL document CHEMBL4613227, “Synthesis and evaluation of the HIF-1α inhibitory activity of 3(5)-substituted-4-(quinolin-4-yl)- and 4-(2-phenylpyridin-4-yl)pyrazoles as inhibitors of ALK5” (Bioorg Med Chem Lett, 2020).

Structures are written as SMILES. Calls of active or inactive are those of the source. The rule behind the calls is not given here.

Series [1] concerns the target T1, TGF-beta receptor type-1 (Homo sapiens) (UniProt P36897).
T1 sequence (whole entry): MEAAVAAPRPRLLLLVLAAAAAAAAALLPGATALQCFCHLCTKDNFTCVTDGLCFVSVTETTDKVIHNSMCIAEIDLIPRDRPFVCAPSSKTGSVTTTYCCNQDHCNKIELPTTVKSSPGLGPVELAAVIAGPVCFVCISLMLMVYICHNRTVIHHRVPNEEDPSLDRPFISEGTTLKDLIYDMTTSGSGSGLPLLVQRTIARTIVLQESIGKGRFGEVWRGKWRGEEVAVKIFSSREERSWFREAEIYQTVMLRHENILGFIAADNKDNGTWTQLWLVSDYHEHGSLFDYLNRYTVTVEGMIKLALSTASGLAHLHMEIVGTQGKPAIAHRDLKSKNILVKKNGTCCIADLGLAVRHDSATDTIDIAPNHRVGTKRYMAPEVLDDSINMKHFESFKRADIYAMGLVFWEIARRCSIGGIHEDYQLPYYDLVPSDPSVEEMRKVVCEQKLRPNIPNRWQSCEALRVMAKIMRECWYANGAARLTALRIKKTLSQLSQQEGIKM
As to the kind of experiment: Inhibition of recombinant GST-tagged human ALK5 expressed in baculovirus infected Sf9 insect cells assessed as residual activity at 10 uM. In a few lines:
(§1)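 Single-point kinase screen at 10 μM, in duplicate; ALK5 as human GST-fusion from baculovirus/Sf9, p38α as untagged human protein from E. coli; residual activity relative to DMSO vehicle, mean ± SD of two independent experiments.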

Series [2] has as its system HCT-116. As to the kind of experiment: Induction of apoptosis in human HCT116 cells assessed as viable cells at 50 uM after 12 hrs by Annexin-V/PI-staining based flow cytometric analysis (reference value: 95.3%). The format is functional. As to conditions: HCT-116, 12 h, read-out: Activity. A general note: Flow cytometry measures light scatter and fluorescence of single cells or particles in a stream.

For series [3], the system named is HCT-116. Nature of the series: Cytotoxicity against human HCT116 cells up to 50 uM after 24 hrs by MTT assay. As to conditions: hct-116, 24 h. The format is cell-based. In a few lines: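 Cell viability of HCT116 by MTT after 24 h exposure to graded concentrations up to 50 μM.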
(In general: Formazan colour is commonly taken as a measure of viable cells.)

Series [4] has as its system HUVEC. As to the kind of experiment: Inhibition of TNF-induced cell migration in HUVEC at 50 uM after 24 hrs by scratch wound healing assay. Type of series: functional, cell-based. As to conditions: Homo sapiens. In a few lines:
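HUVEC scratch assay: cells pretreated with graded concentrations, with or without TNF (10 ng/mL); uncovered area photographed at 24 h.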

Series [5] concerns HCT-116. Nature of the series: Induction of apoptosis in human HCT116 cells assessed as necrotic cells at 50 uM preincubated for 12 hrs followed by TNF stimulation and measured after 24 hrs by Annexin-V/PI-staining based flow cytometric analysis (reference value: 3.6%). The format is functional.
Series [6] concerns HCT-116. As to the kind of experiment: Induction of apoptosis in human HCT116 cells assessed as late apoptotic cells at 50 uM after 12 hrs by Annexin-V/PI-staining based flow cytometric analysis (reference value: 0.2%). Type of series: functional.
Series [7] has as its system HCT-116. Nature of the series: Induction of apoptosis in human HCT116 cells assessed as PARP cleavage at 50 uM preincubated for 12 hrs followed by TNF-stimulation and measured after 24 hrs by Western blot analysis. Type of series: functional, cell-based. In short, it runs like this: (§2)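 HCT116 pretreated 12 h with 50 μM, then TNF (10 ng/mL) 24 h; whole cell extracts blotted for cleaved caspase-8, cleaved caspase-3, cleaved PARP, tubulin.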
On the technique in general: Immunoblotting shows a protein as a band on a membrane.

The test system of series [8] is HCT-116. As to the kind of experiment: Inhibition of HIF1alpha accumulation in hypoxia-induced human HCT116 cells at 50 uM preincubated for 30 mins in presence of proteasome inhibitor MG-132 followed by compound addition and measured after 12 hrs under hypoxic condition by Western blot analysis. The format is functional, cell-based. In a few lines: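 HCT116 pretreated with MG-132 (10 μM) 30 min, then compound (50 μM) under 1% O₂ for 12 h; nuclear HIF-1α by Western blot, Topo-I loading control.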

Series [9] concerns HCT-116. Nature of the series: Down regulation of TNF-induced MMP9 protein expression in human HCT116 cells at 50 uM pretreated for 12 hrs followed by TNF stimulation and measured after 24 hrs by Western blot analysis. The format is functional, cell-based. In short, it runs like this: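 HCT116 pretreated 12 h with 50 μM, then TNF (10 ng/mL) 24 h; whole cell extracts immunoblotted for ICAM-1, MMP-9, VEGF with tubulin as loading reference.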

The subject of series [10] is HCT-116. As to the kind of experiment: Down regulation of TNF-induced VEGF mRNA expression in human HCT116 cells at 50 uM pretreated for 12 hrs followed by TNF stimulation and measured after 12 hrs by Western blot analysis. The format is functional, cell-based. The following applies: in the assay text read “RT-PCR analysis” for “Western blot analysis”. In a few lines:
(§3)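 HCT116 preincubated 12 h with graded concentrations, then TNF 10 ng/mL for a further 12 h; ICAM-1, VEGF, MMP-9 transcripts measured by RT-PCR, GAPDH for equal RNA loading.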

For series [11], the target named is Hypoxia-inducible factor 1-alpha (Homo sapiens) (UniProt Q16665). Nature of the series: Inhibition of HIF1alpha transcriptional activity in hypoxia-induced human HCT116 cells co-transfected with luciferase reporter plasmid containing six copies of HREs and pRL-CMV plasmid by luciferase reporter gene assay. Type of series: cell-based. As to conditions: HCT-116. In short, it runs like this:
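HCT116 transiently co-transfected with pGL3-HRE-luciferase and pRL-CMV; after 24 h, incubated under hypoxia with graded concentrations; luciferase activity read; mean ± SD, three independent experiments.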

The target is the same in series [12]. Nature of the series: Inhibition of HIF1-alpha (unknown origin).
Series [13] relates to HCT-116. Nature of the series: Induction of apoptosis in human HCT116 cells assessed as PARP cleavage at 50 uM after 12 hrs by Western blot analysis. Type of series: functional, cell-based.
The subject of series [14] is HCT-116. As to the kind of experiment: Antiproliferative activity against human HCT116 cells assessed as reduction in TNF-induced number of Edu positive cells at 50 uM pretreated for 12 hrs followed by TNF stimulation and measured after 30 mins by Edu-incorporation based fluorescence microscopic analysis. Type of series: functional, cell-based. In short, it runs like this:
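HCT116 cells pretreated 12 h (50 μM), then TNF 10 ng/ml for 30 min; EdU-labelled proliferating cells examined by fluorescence microscopy; mean ± SD of three independent experiments.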

The test system of series [15] is HCT-116. As to the kind of experiment: Inhibition of colony formation in TNF-induced human HCT116 cells pretreated with compound for 12 hrs before TNF stimulation for 30 mins and followed by replacement of fresh medium incubated for 10 days by crystal violet staining based analysis. Type of series: functional, cell-based. In a few lines:
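HCT116 treated 12 h (10, 30, 50 μM), then TNF 10 ng/ml 30 min; medium replaced, growth continued 10 days; crystal violet staining; mean ± SD of three independent experiments.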

Series [16] concerns the target Mitogen-activated protein kinase 14 (Homo sapiens, UniProt Q16539). As to the kind of experiment: Inhibition of recombinant human p38alpha expressed in Escherichia coli assessed as residual activity at 10 uM (reference value: 100 +/- 0.1%). In short, it runs like this:
as §1

In series [17] the test system is HCT-116. As to the kind of experiment: Down regulation of TNF-induced MMP9 mRNA expression in human HCT116 cells at 50 uM pretreated for 12 hrs followed by TNF stimulation and measured after 12 hrs by Western blot analysis. The following applies: in the assay text read “RT-PCR analysis” for “Western blot analysis”. The format is functional, cell-based. In short, it runs like this:
as §3

Series [18] relates to HCT-116. Nature of the series: Induction of apoptosis in human HCT116 cells assessed as effect on cleaved caspase-3 expression at 50 uM preincubated for 12 hrs followed by TNF-stimulation and measured after 24 hrs by Western blot analysis. The format is functional, cell-based. In short, it runs like this:
as §2

The subject of series [19] is HCT-116. As to the kind of experiment: Induction of apoptosis in human HCT116 cells assessed as viable cells at 50 uM preincubated for 12 hrs followed by TNF stimulation and measured after 24 hrs by Annexin-V/PI-staining based flow cytometric analysis (reference value: 92.4%). Type of series: functional. The following applies: read-out: Activity.

Chain of Hypoxia-inducible factor 1-alpha (Homo sapiens) (Q16665 whole entry, looked up): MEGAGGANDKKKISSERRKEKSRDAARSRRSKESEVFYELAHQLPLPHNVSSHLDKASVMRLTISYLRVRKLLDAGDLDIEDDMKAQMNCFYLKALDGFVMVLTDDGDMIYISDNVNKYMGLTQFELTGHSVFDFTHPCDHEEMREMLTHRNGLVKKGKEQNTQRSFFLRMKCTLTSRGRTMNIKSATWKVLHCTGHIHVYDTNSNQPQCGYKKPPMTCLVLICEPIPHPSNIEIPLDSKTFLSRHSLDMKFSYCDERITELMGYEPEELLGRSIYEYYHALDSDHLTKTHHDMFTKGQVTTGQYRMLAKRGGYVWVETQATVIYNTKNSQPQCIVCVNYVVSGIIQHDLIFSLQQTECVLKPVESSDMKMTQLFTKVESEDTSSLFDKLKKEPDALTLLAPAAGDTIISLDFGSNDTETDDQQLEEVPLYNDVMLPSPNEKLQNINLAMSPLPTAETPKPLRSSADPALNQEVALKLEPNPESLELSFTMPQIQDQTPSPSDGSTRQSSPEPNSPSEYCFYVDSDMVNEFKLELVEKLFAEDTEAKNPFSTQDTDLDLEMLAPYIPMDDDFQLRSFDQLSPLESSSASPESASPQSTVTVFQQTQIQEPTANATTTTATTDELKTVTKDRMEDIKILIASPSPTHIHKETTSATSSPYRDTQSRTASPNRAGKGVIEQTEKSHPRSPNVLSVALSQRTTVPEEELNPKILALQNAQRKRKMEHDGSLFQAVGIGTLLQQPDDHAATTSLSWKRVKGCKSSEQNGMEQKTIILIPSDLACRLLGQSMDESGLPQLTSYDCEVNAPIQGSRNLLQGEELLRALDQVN
Chain of Mitogen-activated protein kinase 14 (Q16539 whole entry): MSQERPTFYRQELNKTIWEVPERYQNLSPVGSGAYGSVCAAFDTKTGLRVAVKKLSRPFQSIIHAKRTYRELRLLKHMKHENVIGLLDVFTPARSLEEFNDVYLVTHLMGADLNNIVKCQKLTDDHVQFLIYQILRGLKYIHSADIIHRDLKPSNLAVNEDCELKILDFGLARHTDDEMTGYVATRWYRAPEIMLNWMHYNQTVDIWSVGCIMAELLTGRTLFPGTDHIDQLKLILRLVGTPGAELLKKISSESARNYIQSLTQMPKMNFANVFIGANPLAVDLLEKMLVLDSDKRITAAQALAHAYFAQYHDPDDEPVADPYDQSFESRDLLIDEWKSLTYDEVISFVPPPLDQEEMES

Take `Cc1cccc(-c2nn(CC(=S)Nc3cccc(C#N)c3)cc2-c2ccnc3ccccc23)n1`: the Activity in [1] is 2%; in series [3], “Non-Toxic”; in series [5], 5.4%; in [6] it was 3.2%; in series [16], 3%. The viability at 50 µM was found to be 85.2% in [2] and 86.8% in series [19]. The inhibition result in series [4], in [8] and in series [12] was “Active” each time. For the same compound, the outcome in series [7], in series [9], in [10], in series [13], in series [14] and in series [17] was Active. Further, in series [18], the outcome was Active. Moreover, the inhibition entry in [11] and in [15] was “Dose-dependent effect” each time.
